Measured values from ChEMBL document CHEMBL1134534, “Phenylpiperazinylalkylamino substituted pyridazinones as potent alpha(1) adrenoceptor antagonists” (J Med Chem, 2001).
Activity calls are given as the source filed them. The rule behind the calls is not given here.

Columns and labels:
[1] = target: T1, 5-hydroxytryptamine receptor 1A (Homo sapiens, UniProt P08908); assay: Binding affinity towards human cloned 5-hydroxytryptamine 1A receptor using [3H]8-OH-DPAT as radioligand
T1 sequence (P08908 whole entry): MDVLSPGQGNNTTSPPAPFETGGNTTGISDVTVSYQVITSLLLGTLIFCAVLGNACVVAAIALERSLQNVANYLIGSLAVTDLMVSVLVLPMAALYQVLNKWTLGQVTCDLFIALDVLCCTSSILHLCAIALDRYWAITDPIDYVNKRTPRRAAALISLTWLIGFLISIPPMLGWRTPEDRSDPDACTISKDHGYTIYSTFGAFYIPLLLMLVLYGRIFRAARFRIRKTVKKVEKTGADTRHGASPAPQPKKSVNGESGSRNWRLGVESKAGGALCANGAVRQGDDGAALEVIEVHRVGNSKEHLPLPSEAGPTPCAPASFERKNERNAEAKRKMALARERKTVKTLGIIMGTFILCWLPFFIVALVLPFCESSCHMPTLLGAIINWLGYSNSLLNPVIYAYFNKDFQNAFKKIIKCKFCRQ

[2] = target: T2, Alpha-1A adrenergic receptor (Homo sapiens) (UniProt P35348); assay: Experimental binding affinity for alpha-1A-adrenergic receptor
T2 sequence (whole entry): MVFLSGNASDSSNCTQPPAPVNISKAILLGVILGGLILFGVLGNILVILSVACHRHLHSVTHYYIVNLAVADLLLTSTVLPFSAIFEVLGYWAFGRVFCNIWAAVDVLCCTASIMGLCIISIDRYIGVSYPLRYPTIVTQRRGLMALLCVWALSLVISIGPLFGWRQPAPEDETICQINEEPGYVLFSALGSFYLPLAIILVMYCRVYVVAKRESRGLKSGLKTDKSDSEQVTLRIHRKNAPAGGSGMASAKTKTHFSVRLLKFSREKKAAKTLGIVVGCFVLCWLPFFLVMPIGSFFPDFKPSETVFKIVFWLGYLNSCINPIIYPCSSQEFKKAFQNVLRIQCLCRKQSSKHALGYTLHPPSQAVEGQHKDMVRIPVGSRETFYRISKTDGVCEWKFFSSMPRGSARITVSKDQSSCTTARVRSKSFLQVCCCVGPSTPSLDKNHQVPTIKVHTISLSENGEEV
Outline: (§1)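 Membranes (30 µg protein) from CHO cells stably transfected with each human α1 subtype. Nonspecific binding defined with 10 µM phentolamine. Filtration. IC50 from curve fit, converted to Ki by Cheng–Prusoff. Triplicates; 2–3 experiments.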

[3] = target: T3, Alpha-1D adrenergic receptor (Homo sapiens, UniProt P25100); assay: Binding affinity towards human cloned alpha-1D-adrenoceptor using [3H]prazosin as radioligand
T3 sequence (P25100 whole entry): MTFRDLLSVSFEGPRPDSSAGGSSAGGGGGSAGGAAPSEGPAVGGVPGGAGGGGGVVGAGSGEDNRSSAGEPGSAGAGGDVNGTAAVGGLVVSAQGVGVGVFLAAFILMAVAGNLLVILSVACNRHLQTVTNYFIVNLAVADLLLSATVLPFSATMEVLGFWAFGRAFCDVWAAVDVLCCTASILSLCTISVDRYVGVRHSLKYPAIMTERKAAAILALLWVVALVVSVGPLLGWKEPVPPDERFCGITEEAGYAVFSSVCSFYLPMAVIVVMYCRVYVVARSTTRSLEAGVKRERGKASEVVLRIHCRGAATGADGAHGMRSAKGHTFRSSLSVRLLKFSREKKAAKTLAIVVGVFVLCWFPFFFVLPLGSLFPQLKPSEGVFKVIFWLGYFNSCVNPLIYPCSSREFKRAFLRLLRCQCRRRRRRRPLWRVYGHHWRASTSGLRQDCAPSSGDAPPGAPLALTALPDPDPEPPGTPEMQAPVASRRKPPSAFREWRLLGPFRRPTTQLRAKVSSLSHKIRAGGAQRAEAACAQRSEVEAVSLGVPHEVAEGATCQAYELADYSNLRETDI

[4] = target: T4, Alpha-1A adrenergic receptor (Homo sapiens, UniProt P35348); assay: Binding affinity towards human cloned alpha-1A-adrenoceptor using [3H]prazosin as radioligand
T4 sequence (P35348 whole entry): T2 sequence (whole entry)

[5] = target: T5, Alpha-1B adrenergic receptor (Homo sapiens, UniProt P35368); assay: Binding affinity towards human cloned alpha-1B-adrenoceptor using [3H]prazosin as radioligand
T5 sequence (P35368 whole entry): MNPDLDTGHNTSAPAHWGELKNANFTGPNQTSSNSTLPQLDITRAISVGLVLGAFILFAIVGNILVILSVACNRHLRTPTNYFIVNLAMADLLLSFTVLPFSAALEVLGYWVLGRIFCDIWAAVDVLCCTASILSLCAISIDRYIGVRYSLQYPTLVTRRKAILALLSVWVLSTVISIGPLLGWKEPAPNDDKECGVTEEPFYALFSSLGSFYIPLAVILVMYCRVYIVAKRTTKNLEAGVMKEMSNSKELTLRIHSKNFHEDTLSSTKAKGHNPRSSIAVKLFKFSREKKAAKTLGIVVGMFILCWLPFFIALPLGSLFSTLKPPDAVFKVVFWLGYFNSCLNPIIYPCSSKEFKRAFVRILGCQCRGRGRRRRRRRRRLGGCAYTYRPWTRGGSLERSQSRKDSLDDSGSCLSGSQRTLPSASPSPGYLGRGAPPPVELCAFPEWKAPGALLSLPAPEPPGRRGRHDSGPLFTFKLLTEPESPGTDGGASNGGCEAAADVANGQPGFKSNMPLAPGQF

[6] = target: T6, Alpha-1B adrenergic receptor (Homo sapiens) (UniProt P35368); assay: Experimental binding affinity for alpha-1B-adrenergic receptor; outline: as §1
T6 sequence (whole entry): T5 sequence (P35368 whole entry)

[7] = target: T7, Alpha-1D adrenergic receptor (Homo sapiens) (UniProt P25100); assay: Experimental binding affinity for alpha-1D-adrenergic receptor; outline: as §1
T7 sequence (whole entry): T3 sequence (P25100 whole entry)

[8] = target: T8, 5-hydroxytryptamine receptor 1A (Homo sapiens) (UniProt P08908); assay: Ability to influence the binding of [35S]GTP-gamma-S, to HeLa cell membranes expressing the human 5-hydroxytryptamine 1A receptor; Not active; format: functional
T8 sequence (whole entry): T1 sequence (P08908 whole entry)
Outline: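 Membranes from HeLa cells stably expressing human 5-HT1A, in 20 mM HEPES, 3 mM MgSO4, 120 mM NaCl pH 7.4. Preincubated 20 min at 30 °C with 30 µM GDP and compound (100 µM to 0.1 nM), then [35S]GTPγS (150–250 pM) added for a further 30 min at 30 °C. Nonspecific binding defined with 10 µM GTPγS. Filtration, scintillation counting. pEC50 from nonlinear curve fit; 2–3 experiments.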

[9] = target: T8, 5-hydroxytryptamine receptor 1A (Homo sapiens); assay: Percent of maximum effect on binding of [35S]GTP-gamma-S, to HeLa cell membranes expressing the human 5-hydroxytryptamine 1A receptor; format: functional
Outline: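 [35S]GTPγS binding on human 5-HT1A-expressing HeLa membranes, with 30 µM GDP, compound 100 µM–0.1 nM, 20 min then 30 min at 30 °C. Stimulation given as percent increase over basal, with the maximal 5-HT response set to 100%. Emax taken from the nonlinear curve fit; 2–3 experiments.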

COc1ccc(Cl)cc1N1CCN(CCCCNc2c(C(C)=O)c(C)nn(C)c2=O)CC1
Ki [1]: 1.39 nM
pK1a [2]: 8.52
Ki [3]: 5.96 nM
Ki [4]: 2.99 nM
Ki [5]: 49.1 nM
pK1b [6]: 7.39
pK1d [7]: 8.3

COc1ccccc1N1CCN(CCNc2c(C(=O)C(C)C)c(-c3ccccc3)nn(C)c2=O)CC1
NA [8]: inactive
Ki [1]: 10.2 nM
pK1a [2]: 9.74
Ki [3]: 0.43 nM
Ki [4]: 0.18 nM
Ki [5]: 0.64 nM
pK1b [6]: 9.19
pK1d [7]: 9.37

COc1ccccc1N1CCN(CCNc2c(C(C)=O)c(C)nn(C)c2=O)CC1
Ki [1]: 13 nM
pK1a [2]: 8.64
Ki [3]: 3.2 nM
Ki [4]: 2.29 nM
Ki [5]: 49.8 nM
pK1b [6]: 7.3
pK1d [7]: 8.5

COc1ccc(Cl)cc1N1CCN(CCCNc2c(C(C)=O)c(-c3ccccc3)nn(C)c2=O)CC1
Ki [1]: 1000 nM
pK1a [2]: 8.64
Ki [3]: 3.92 nM
Ki [4]: 0.44 nM
Ki [5]: 1.44 nM
pK1b [6]: 8.85
pK1d [7]: 8.41

COc1ccccc1N1CCN(CCCNc2c(C(C)=O)c(-c3ccccc3)nn(C)c2=O)CC1
Ki [1]: 134 nM
pK1a [2]: 8.82
Ki [3]: 4.32 nM
Ki [4]: 1.51 nM
Ki [5]: 20.3 nM
pK1b [6]: 7.69
pK1d [7]: 8.37

COc1ccc(Cl)cc1N1CCN(CCCNc2c(C(C)=O)c(C)nn(C)c2=O)CC1
Ki [1]: 11.2 nM
pK1a [2]: 9.29
Ki [3]: 5.34 nM
Ki [4]: 0.53 nM
Ki [5]: 8.04 nM
pK1b [6]: 8.1
pK1d [7]: 8.27

COc1ccccc1N1CCN(CCCNc2cc(-c3ccccc3)nn(C)c2=O)CC1
Ki [1]: 127 nM
pK1a [2]: 8.59
Ki [3]: 11.8 nM
Ki [4]: 2.59 nM
Ki [5]: 5.51 nM
pK1b [6]: 8.26
pK1d [7]: 7.93

COc1ccccc1N1CCN(c2c(C(C)=O)c(-c3ccccc3)nn(C)c2=O)CC1
Ki [1]: > 1000 nM
pK1a [2]: 6.79
Ki [3]: > 10000 nM
Ki [4]: 163 nM
Ki [5]: 259 nM
pK1b [6]: 6.59
pK1d [7]: 5

COc1ccccc1N1CCN(CCNc2c(C(C)=O)c(-c3ccccc3)nn(C)c2=O)CC1
NA [8]: inactive
Ki [1]: 2.47 nM
pK1a [2]: 9.46
Ki [3]: 0.13 nM
Ki [4]: 0.63 nM
Ki [5]: 3.29 nM
pK1b [6]: 8.48
pK1d [7]: 9.89

COc1ccc(Cl)cc1N1CCN(CCCNc2cc(-c3ccccc3)nn(C)c2=O)CC1
Ki [1]: > 1000 nM
pK1a [2]: 8.7
Ki [3]: 2.92 nM
Ki [4]: 2 nM
Ki [5]: 2.01 nM
pK1b [6]: 8.7
pK1d [7]: 8.53

COc1ccc(Cl)cc1N1CCN(CCNc2cc(-c3ccccc3)nn(C)c2=O)CC1
Ki [1]: 322 nM
pK1a [2]: 9
Ki [3]: 1.07 nM
Ki [4]: 1 nM
Ki [5]: 1.76 nM
pK1b [6]: 8.75
pK1d [7]: 8.97

CC(=O)c1c(-c2ccccc2)nn(C)c(=O)c1NCCN1CCN(c2ccccc2Cl)CC1
Ki [1]: 11.6 nM
pK1a [2]: 9.52
Ki [3]: 0.25 nM
Ki [4]: 0.3 nM
Ki [5]: 0.75 nM
pK1b [6]: 9.12
pK1d [7]: 9.6

CC(=O)c1c(-c2ccccc2)nn(C)c(=O)c1NCCN1CCN(c2ccccc2F)CC1
Ki [1]: 24.1 nM
pK1a [2]: 9.49
Ki [3]: 0.49 nM
Ki [4]: 0.32 nM
Ki [5]: 3.77 nM
pK1b [6]: 8.42
pK1d [7]: 9.31

COc1ccc(Cl)cc1N1CCN(CCNc2c(C(C)=O)c(-c3ccccc3)nn(C)c2=O)CC1
Ki [1]: 76.2 nM
pK1a [2]: 9.55
Ki [3]: 0.41 nM
Ki [4]: 0.28 nM
Ki [5]: 3.95 nM
pK1b [6]: 8.4
pK1d [7]: 9.39

CCCN(CCC)C1CCc2cccc(O)c2C1 (stereo unspecified) [8-OH-DPAT]
Effect [9]: 100%
Ki [5]: 5980 nM

COc1ccccc1N1CCN(CCNc2cc(C)nn(C)c2=O)CC1
Ki [1]: 32.1 nM
pK1a [2]: 7.73
Ki [3]: 17.7 nM
Ki [4]: 18.6 nM
Ki [5]: 33.1 nM
pK1b [6]: 7.48
pK1d [7]: 7.75

COc1ccccc1N1CCN(CCNc2cc(-c3ccccc3)nn(C)c2=O)CC1
Ki [1]: 14 nM
pK1a [2]: 9.66
Ki [3]: 11.8 nM
Ki [4]: 0.22 nM
Ki [5]: 2.01 nM
pK1b [6]: 8.7
pK1d [7]: 7.93
